Experimental data reported in ChEMBL document CHEMBL1157473, “Identification of 4-benzylamino-2-[(4-morpholin-4-ylphenyl)amino]pyrimidine-5-carboxamide derivatives as potent and orally bioavailable STAT6 inhibitors” (Bioorg Med Chem, 2008).

Molecular target: T1, Signal transducer and activator of transcription 6 (Homo sapiens, UniProt P42226)
T1 sequence (P42226 whole entry): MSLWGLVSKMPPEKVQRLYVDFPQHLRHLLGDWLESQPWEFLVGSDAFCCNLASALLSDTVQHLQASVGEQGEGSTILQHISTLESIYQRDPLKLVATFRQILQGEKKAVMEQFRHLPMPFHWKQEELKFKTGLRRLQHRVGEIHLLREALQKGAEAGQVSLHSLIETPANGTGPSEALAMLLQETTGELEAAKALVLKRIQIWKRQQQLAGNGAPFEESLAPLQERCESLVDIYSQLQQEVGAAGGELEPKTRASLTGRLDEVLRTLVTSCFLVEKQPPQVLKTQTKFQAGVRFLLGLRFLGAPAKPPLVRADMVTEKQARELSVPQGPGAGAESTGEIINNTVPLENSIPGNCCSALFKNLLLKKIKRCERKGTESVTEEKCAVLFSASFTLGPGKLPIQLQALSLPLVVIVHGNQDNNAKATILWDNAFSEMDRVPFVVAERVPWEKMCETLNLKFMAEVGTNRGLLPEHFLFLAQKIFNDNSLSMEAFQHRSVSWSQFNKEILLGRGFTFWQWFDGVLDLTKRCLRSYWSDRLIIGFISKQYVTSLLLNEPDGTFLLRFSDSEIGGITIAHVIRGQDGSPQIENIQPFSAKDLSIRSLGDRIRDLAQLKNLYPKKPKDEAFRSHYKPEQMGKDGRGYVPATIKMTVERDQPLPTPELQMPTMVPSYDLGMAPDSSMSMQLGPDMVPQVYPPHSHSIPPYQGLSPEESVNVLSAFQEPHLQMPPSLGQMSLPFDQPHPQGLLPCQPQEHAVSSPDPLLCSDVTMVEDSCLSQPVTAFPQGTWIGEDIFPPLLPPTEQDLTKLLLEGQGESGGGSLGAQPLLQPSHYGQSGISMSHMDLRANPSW
Experiment: Inhibition of STAT6 activation in FW4 reporter cells
Type: cell-based
Conditions: not given

Structure (SMILES)	IC50
NC(=O)c1cnc(Nc2ccc(N3CCCC3)cc2)nc1NCc1ccccc1	650 nM
NC(=O)c1cnc(Nc2ccc(N3CCNCC3)cc2)nc1NCc1ccccc1	7 nM
NC(=O)c1cnc(Nc2ccc(N3CCOCC3)cc2)nc1NCc1ccccc1Cl	7.9 nM
NC(=O)c1cnc(Nc2ccc(N3CCOCC3)cc2)nc1NCc1cccc(C(F)(F)F)c1	130 nM
COc1cccc(CNc2nc(Nc3ccc(N4CCOCC4)cc3)ncc2C(N)=O)c1	25 nM
CSc1ccccc1CNc1nc(Nc2ccc(N3CCOCC3)cc2)ncc1C(N)=O	23 nM
NC(=O)c1cnc(Nc2ccc(N3CCOCC3)cc2)nc1NCc1cc(F)cc(F)c1	5.5 nM
NC(=O)c1cnc(Nc2ccc(N3CCOCC3)cc2)nc1NCc1cccc(O)c1	19 nM
NC(=O)c1cnc(Nc2ccc(N3CCOCC3)cc2)nc1NCc1ccccc1N	310 nM
NC(=O)c1cnc(Nc2ccc(N3CCOCC3)cc2)nc1NCc1ccc(F)cc1F	310 nM
NC(=O)c1cnc(Nc2ccc(N3CCOCC3)cc2)nc1NCc1ccccc1C(F)(F)F	25 nM
CS(=O)(=O)c1ccccc1CNc1nc(Nc2ccc(N3CCOCC3)cc2)ncc1C(N)=O	2000 nM
CN1CCC(c2ccc(Nc3ncc(C(N)=O)c(NCc4ccccc4)n3)cc2)CC1	17 nM
NC(=O)c1cnc(Nc2ccc(N3CCC(O)CC3)cc2)nc1NCc1ccccc1	16 nM
CC(=O)Nc1ccccc1CNc1nc(Nc2ccc(N3CCOCC3)cc2)ncc1C(N)=O	5200 nM
NC(=O)c1cnc(Nc2ccc(N3CCOCC3)cc2)nc1NCc1cccc(F)c1F	2.1 nM

More lines, now with the values ahead:

IC50	Structure (SMILES)
98 nM	NC(=O)c1cnc(Nc2ccc(N3CCC(O)C3)cc2)nc1NCc1ccccc1 (stereo not drawn)
120 nM	NC(=O)c1cnc(Nc2ccc(N3CCCCC3)cc2)nc1NCc1ccccc1
95 nM	NC(=O)c1cnc(Nc2ccc(CCO)cc2)nc1NCc1ccccc1
81 nM	NC(=O)c1cnc(Nc2ccc(CCCO)cc2)nc1NCc1ccccc1
8.2 nM	COc1ccccc1CNc1nc(Nc2ccc(N3CCOCC3)cc2)ncc1C(N)=O
6.2 nM	CN1CCN(c2ccc(Nc3ncc(C(N)=O)c(NCc4ccccc4)n3)cc2)CC1
1.4 nM	NC(=O)c1cnc(Nc2ccc(N3CCOCC3)cc2)nc1NCc1ccccc1F
650 nM	NC(=O)c1cnc(Nc2ccc(N3CCOCC3)cc2)nc1NCc1ccc(F)cc1
22 nM	NC(=O)c1cnc(Nc2ccc(N3CCOCC3)cc2)nc1NCc1ccccc1O
36 nM	NC(=O)c1cnc(Nc2ccc(N3CCOCC3)cc2)nc1NCc1cccc(Cl)c1
1.6 nM	NC(=O)c1cnc(Nc2ccc(N3CCOCC3)cc2)nc1NCc1cc(F)ccc1F
11 nM	Cc1ccccc1CNc1nc(Nc2ccc(N3CCOCC3)cc2)ncc1C(N)=O
1.8 nM	NC(=O)c1cnc(Nc2ccc(N3CCOCC3)cc2)nc1NCc1cccc(F)c1
61 nM	NC(=O)c1cnc(NCCc2cc(Cl)c(O)c(Cl)c2)nc1NCc1ccccc1
1.8 nM	NC(=O)c1cnc(Nc2ccc(N3CCOCC3)cc2)nc1NCc1cc(F)cc(F)c1F
2.2 nM	NC(=O)c1cnc(Nc2ccc(N3CCOCC3)cc2)nc1NCc1c(F)cccc1F
38 nM	NC(=O)c1cnc(Nc2ccc(N3CCOCC3)cc2)nc1NCc1ccccc1[N+](=O)[O-]

Tested on: not listed separately
Experiment: Clearance in BALB/c mouse at 1 mg/kg, iv
Type: ADME, organism-based
Design: dose 1 mg/kg, route intravenous
Conditions: in vivo
Procedure, shortened: (§1)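 Overnight-fasted 8-week-old female Balb/c mice were given 1 mg/kg by tail-vein injection at 10 mL/kg, in a Cremophor EL/saline-based vehicle. Plasma was extracted by solid-phase extraction and analysed by HPLC-MS-MS.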

clearance	Structure (SMILES)
59.6 mL/min/kg	NC(=O)c1cnc(Nc2ccc(N3CCOCC3)cc2)nc1NCc1ccccc1
168 mL/min/kg	NC(=O)c1cnc(NCCc2cc(Cl)c(O)c(Cl)c2)nc1NCc1ccccc1

Tested on: not listed separately
Experiment: Half life in BALB/c mouse at 1 mg/kg, iv
Type: ADME, organism-based
Design: dose 1 mg/kg, route intravenous
Conditions: in vivo
Procedure, shortened: as §1

half-life	Structure (SMILES)
45.6 min	NC(=O)c1cnc(Nc2ccc(N3CCOCC3)cc2)nc1NCc1ccccc1
3.6 min	NC(=O)c1cnc(NCCc2cc(Cl)c(O)c(Cl)c2)nc1NCc1ccccc1

Tested on: not listed separately
Experiment: Volume of distribution in BALB/c mouse at 1 mg/kg, iv
Type: ADME, organism-based
Design: dose 1 mg/kg, route intravenous
Conditions: in vivo
Procedure, shortened: as §1

Vd	Structure (SMILES)
3.91 L/kg	NC(=O)c1cnc(Nc2ccc(N3CCOCC3)cc2)nc1NCc1ccccc1
0.931 L/kg	NC(=O)c1cnc(NCCc2cc(Cl)c(O)c(Cl)c2)nc1NCc1ccccc1

Tested on: not listed separately
Experiment: Oral bioavailability in BALB/c mouse at 10 mg/kg
Type: ADME, organism-based
Conditions: in vivo
Procedure, shortened: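 Oral dose of 10 mg/kg in 0.5% methylcellulose (10 mL/kg) to overnight-fasted 8-week-old female Balb/c mice, against a 1 mg/kg iv dose. Blood was sampled from the vena cava at 0.25 to 24 h. Plasma was assayed by solid-phase extraction and HPLC-MS-MS.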

bioavailability	Structure (SMILES)
1%	NC(=O)c1cnc(NCCc2cc(Cl)c(O)c(Cl)c2)nc1NCc1ccccc1

Tested on: not listed separately
Experiment: Oral bioavailability in BALB/c mouse at 3 mg/kg
Type: ADME, organism-based
Conditions: in vivo
Procedure, shortened: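 Mice were 8-week-old female Balb/c, fasted overnight, given 3 mg/kg po in 0.5% methylcellulose (10 mL/kg), with 1 mg/kg iv as reference. Vena cava blood was collected at 0.25 to 24 h. Plasma was extracted by solid-phase extraction and quantified by HPLC-MS-MS.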

bioavailability	Structure (SMILES)
30%	NC(=O)c1cnc(Nc2ccc(N3CCOCC3)cc2)nc1NCc1ccccc1

Tested on: not listed separately
Experiment: Dissociation constant, pKa of the compound
Type: physicochemical
Conditions: not given

Structure (SMILES)	pKa
Oc1c(Cl)cccc1Cl [2,6-DICHLOROPHENOL]	7.15
Oc1ccccc1Cl [2-CHLOROPHENOL]	9.13
